Consider 24 compounds from ChEMBL document CHEMBL1121714, “Nonsteroidal antiinflammatory agents. 2. Synthesis of 4',5-disubstituted 3-biphenylylacetic acids and their derivatives with antiinflammatory and analgesic activities” (J Med Chem, 1981).

Data set [1] can be described thus: Acute toxicity was determined 168 hr after a single ip injection to groups of four male ddY mice. In kind it is organism-based. The settings on record: mouse, in vivo. The method in brief:
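LD50 calculated by the method of Weil.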

Data set [2] relates to Rattus norvegicus. Description: Inhibitory activity on carrageenan-induced paw edema in rats 3h after po administration of 50 mg/kg. In kind it is functional. The method in brief: (§1)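 Oral dosing, screened first at 50 mg/kg and retested at 20 and 10 mg/kg if inhibition was 30% or more. Paw volume was remeasured at 3 h, and the increase was compared with controls to give percent inhibition.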
Background: Carrageenan injected into the paw causes an acute inflammation.

The next data set relates to Mus musculus. Description: Analgesic activity against AcOH writhing after po administration.
The subject of data set [3] is Rattus norvegicus. Description: Inhibitory activity on carrageenan-induced paw edema in rats 3h after po administration of 20 mg/kg. Format: functional. The method in brief: as §1
The subject of data set [4] is Rattus norvegicus. Description: Inhibitory activity on carrageenan-induced paw edema in rats 3h after po administration of 10 mg/kg. Format: functional. The method in brief: as §1
Data set [5] relates to Rattus norvegicus. Description: Inhibitory activity on carrageenan-induced paw edema in rats 3h after administration of 20 mg/kg. In kind it is functional. Put shortly: as §1
In data set [6] the test system is Rattus norvegicus. The experiment in a line: Inhibitory activity on carrageenan-induced paw edema in rats 3h after po administration of 0.5 mg/kg. In kind it is functional. The settings on record: read-out: Inhibition.
Data set [7] relates to Rattus norvegicus. The experiment in a line: Inhibitory activity on carrageenan-induced paw edema in rats 3h after po administration of 2 mg/kg. The settings on record: read-out: Inhibition. Format: functional.
Data set [8] deals with Rattus norvegicus. The experiment in a line: Inhibitory activity on carrageenan-induced paw edema in rats 3h after po administration of 5 mg/kg. Format: functional. As to conditions: read-out: Inhibition.

Take `COc1ccc(-c2cccc(C(C)C(=O)O)c2)cc1` (centres undefined): the LD50 (usually the dose at which mortality reaches 50%) at 168 h in data set [1] worked out at 566 mg/kg. In the data set with Rattus norvegicus [2], this compound returned an inhibition in vivo at 50 mg/kg of 0%. In addition, in the data set with Mus musculus, the ED50 (usually the dose at which the effect has come halfway, by size or by number of responders) was more than 50 mg/kg.

For the compound `O=C(O)Cc1cc(Cl)cc(-c2ccccc2)c1`, the LD50 at 168 h in data set [1] is 283 mg/kg. The inhibition in vivo at 20 mg/kg in the data set with Rattus norvegicus [3] stood at 25%. In addition, in the data set with Rattus norvegicus [2], the inhibition in vivo at 50 mg/kg was 32%. Further, the median effective dose (ED50) with Mus musculus is more than 50 mg/kg.

Turning to `COc1ccc(-c2cc(CC(=O)O)cc(NC(C)=O)c2)cc1`, the LD50 at 168 h in data set [1] was more than 800 mg/kg. Also, in the data set on Rattus norvegicus [2], the inhibition in vivo at 50 mg/kg came to 15%. This compound gave a median effective dose (ED50) in the data set on Mus musculus of more than 50 mg/kg.

Regarding `CC(=O)Nc1cc(CC(=O)O)cc(-c2ccc(Cl)cc2)c1`, the LD50 at 168 h in data set [1] worked out at 476 mg/kg. The compound further yielded an inhibition in vivo at 50 mg/kg in the data set with Rattus norvegicus [2] of 0%. Further, the ED50 in the data set on Mus musculus was more than 50 mg/kg.

Take `COc1cc(CC(=O)O)cc(-c2ccc(Cl)cc2)c1`: in the data set on Rattus norvegicus [4], the inhibition in vivo at 10 mg/kg was 39%. In addition, the inhibition in vivo at 20 mg/kg in the data set with Rattus norvegicus [3] came out at 65%. In the data set with Rattus norvegicus [2], the inhibition in vivo at 50 mg/kg was found to be 53%. The compound further yielded an ED50 in the data set with Mus musculus of 16.1 mg/kg.

`COc1ccc(-c2cc(Cl)cc(CC(=O)O)c2)cc1` gave an LD50 at 168 h in [1] of 570 mg/kg. Moreover, the inhibition in vivo at 50 mg/kg in the data set on Rattus norvegicus [2] worked out at 19%. In the data set on Mus musculus, this compound displayed an ED50 of more than 50 mg/kg.

`O=C(O)Cc1cccc(-c2ccccc2)c1`: the LD50 at 168 h in data set [1] was found to be 566 mg/kg. The inhibition in vivo at 20 mg/kg in the data set on Rattus norvegicus [3] was 0%. Moreover, the inhibition in vivo at 50 mg/kg in the data set with Rattus norvegicus [2] worked out at 47%. In the data set with Mus musculus, this compound had an ED50 of more than 50 mg/kg.

In turn, `CC(C(=O)O)c1cc(Cl)cc(-c2ccc(Cl)cc2)c1` (centres undefined) gave an LD50 at 168 h in [1] of 200 mg/kg. This compound also had an inhibition in vivo at 20 mg/kg in the data set on Rattus norvegicus [3] of less than 33%. Besides, the inhibition in vivo at 50 mg/kg in the data set with Rattus norvegicus [2] is less than 41%. In the data set with Mus musculus, this compound had an ED50 of more than 50 mg/kg.

In [1], `CC(C(=O)O)c1cccc(-c2ccccc2)c1` (centres undefined) had an LD50 at 168 h of 566 mg/kg. The inhibition in vivo at 50 mg/kg in the data set with Rattus norvegicus [2] came out at 17%. The same compound had an ED50 in the data set on Mus musculus of 26.8 mg/kg.

Consider `COc1ccc(-c2cccc(CC(=O)O)c2)cc1`, for which the LD50 at 168 h in [1] is more than 800 mg/kg. Also, the inhibition in vivo at 50 mg/kg in the data set on Rattus norvegicus [2] was determined as 11%. This compound also returned a 50% effective dose (ED50) with Mus musculus of more than 50 mg/kg.

In data set [1], `O=C(O)Cc1cc(F)cc(-c2ccccc2)c1` displayed an LD50 at 168 h of 566 mg/kg. In the data set with Rattus norvegicus [5], this compound displayed an inhibition in vivo at 20 mg/kg of 45%. In addition, in the data set on Rattus norvegicus [4], the inhibition in vivo at 10 mg/kg turned out to be 26%. For the same compound, the inhibition in vivo at 50 mg/kg in the data set on Rattus norvegicus [2] turned out to be 50%. The ED50 in the data set on Mus musculus was more than 50 mg/kg.

`COc1ccc(-c2cc(Cl)cc(C(C)C(=O)O)c2)cc1` (centres undefined): the median lethal dose (LD50) at 168 h in [1] came to 283 mg/kg. Further, the inhibition in vivo at 50 mg/kg in the data set on Rattus norvegicus [2] came out at 8%. Further, in the data set with Mus musculus, the ED50 was more than 50 mg/kg.

Turning to `CC(C(=O)O)c1cc(Cl)cc(-c2ccccc2)c1` (centres undefined), in data set [1], the LD50 at 168 h was found to be 168 mg/kg. This compound had an inhibition in vivo at 50 mg/kg in the data set with Rattus norvegicus [2] of 4%. In addition, the ED50 in the data set on Mus musculus was more than 50 mg/kg.

In the case of `CC(C(=O)O)c1cc(F)cc(-c2ccccc2)c1` (centres undefined), in [1], the LD50 at 168 h was found to be 566 mg/kg. The same compound gave an inhibition in vivo at 50 mg/kg in the data set on Rattus norvegicus [2] of 31%. The ED50 in the data set with Mus musculus was more than 50 mg/kg.

As for `O=C(O)Cc1cccc(-c2ccc(Cl)cc2)c1`, the median lethal dose (LD50) at 168 h in [1] worked out at 238 mg/kg. In the data set on Rattus norvegicus [3], this compound came in with an inhibition in vivo at 20 mg/kg of less than 25%. The inhibition in vivo at 50 mg/kg in the data set with Rattus norvegicus [2] was determined as 44%. The compound also came in with an ED50 with Mus musculus of more than 50 mg/kg.

In data set [1], `Nc1cc(CC(=O)O)cc(-c2ccc(Cl)cc2)c1` displayed an LD50 at 168 h of 400 mg/kg. The inhibition in vivo at 50 mg/kg in the data set with Rattus norvegicus [2] was found to be 16%. In the data set on Mus musculus, this compound gave an ED50 of more than 50 mg/kg.

Turning to `CC(C(=O)O)c1cccc(-c2ccc(Cl)cc2)c1` (centres undefined), in [1], the median lethal dose (LD50) at 168 h is 283 mg/kg. Also, the inhibition in vivo at 20 mg/kg in the data set on Rattus norvegicus [3] was determined as 31%. The inhibition in vivo at 50 mg/kg in the data set on Rattus norvegicus [2] is 35%. In the data set on Mus musculus, this compound displayed an ED50 of 45 mg/kg.

The compound `COc1ccc(-c2cc(N)cc(CC(=O)O)c2)cc1` yielded a median lethal dose (LD50) at 168 h in [1] of 800 mg/kg. The same compound gave an inhibition in vivo at 50 mg/kg in the data set with Rattus norvegicus [2] of 0%. Besides, the ED50 in the data set with Mus musculus was more than 50 mg/kg.

The compound `Nc1cc(CC(=O)O)cc(-c2ccccc2)c1` yielded an LD50 at 168 h in data set [1] of 566 mg/kg. In addition, the inhibition in vivo at 50 mg/kg in the data set on Rattus norvegicus [2] amounted to 0%. The same compound yielded an ED50 with Mus musculus of more than 50 mg/kg.

As to `COc1ccc2c(c1)c(CC(=O)O)c(C)n2C(=O)c1ccc(Cl)cc1` [INDOMETHACIN], the inhibition in vivo at 0.5 mg/kg in the data set with Rattus norvegicus [6] is 19%. The inhibition in vivo at 2 mg/kg in the data set with Rattus norvegicus [7] came out at 25%. The inhibition in vivo at 5 mg/kg in the data set on Rattus norvegicus [8] was determined as 45%. The compound also came in with an ED50 in the data set with Mus musculus of 3.1 mg/kg.

In turn, `CC(C(=O)O)c1cc(F)cc(-c2ccc(Cl)cc2)c1` (centres undefined) registered an LD50 at 168 h in data set [1] of 200 mg/kg. This compound also showed an inhibition in vivo at 20 mg/kg with Rattus norvegicus [3] of less than 26%. Besides, the inhibition in vivo at 50 mg/kg in the data set on Rattus norvegicus [2] is less than 39%. The same compound registered an ED50 with Mus musculus of more than 50 mg/kg.

Compound `O=C(O)Cc1cc(F)cc(-c2ccc(Cl)cc2)c1` had an LD50 at 168 h in [1] of 283 mg/kg. This compound also returned an inhibition in vivo at 20 mg/kg in the data set with Rattus norvegicus [3] of 16%. In the data set on Rattus norvegicus [2], this compound had an inhibition in vivo at 50 mg/kg of 38%. For the same compound, in the data set with Mus musculus, the ED50 is more than 50 mg/kg.

In data set [1], `O=C(O)Cc1cc(Cl)cc(-c2ccc(Cl)cc2)c1` came in with an LD50 at 168 h of 283 mg/kg. The inhibition in vivo at 20 mg/kg in the data set with Rattus norvegicus [3] came out at 29%. In the data set with Rattus norvegicus [2], this compound returned an inhibition in vivo at 50 mg/kg of 45%. For the same compound, in the data set on Mus musculus, the median effective dose (ED50) is more than 50 mg/kg.

In data set [1], `CC(=O)Nc1cc(CC(=O)O)cc(-c2ccccc2)c1` yielded an LD50 at 168 h of more than 800 mg/kg. For the same compound, the inhibition in vivo at 50 mg/kg with Rattus norvegicus [2] turned out to be 5%. In the data set on Mus musculus, this compound had an ED50 of more than 50 mg/kg.
